Calls of active or inactive are those of the source. No cut-off for these calls is given here.
Columns and labels:
[1] = system: Chorioallantoic membrane; experiment: Antiangiogenic activity in Leghorn chicken embryo chorioallantoic membrane assessed as effect on blood vessel length at 5 nmol after 6 hrs by light microscopic analysis; assay type: functional, tissue-based; conditions: Gallus gallus
Outline: (§1)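 Fertilized chicken eggs, CAM assay. Compound was applied topically into a small silicon foil ring placed on the CAM. The membrane and its extraembryonal blood vessels were monitored over 24 h, with observations at 6 h and 24 h post application.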

[2] = system: A2780cis; experiment: Antitumor activity against human A2780cis xenografted in nude mouse at 60 mg/kg, ip administered on day 0, 4, 11 and 16; assay type: functional, organism-based
[3] = system: Chorioallantoic membrane; experiment: Antiangiogenic activity in Leghorn chicken embryo chorioallantoic membrane assessed as reduction in blood vessel area at 5 nmol after 6 hrs by light microscopic analysis relative to control; assay type: functional, tissue-based; design: scale not given: the % may be the effect or the level left; conditions: Gallus gallus
Outline: (§2)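 The CAM assay was run with topical application into a silicon foil ring atop the CAM of fertilized chicken eggs. Area covered by blood vessels was quantified by fractal analysis relative to control.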

[4] = system: Chorioallantoic membrane; experiment: Antiangiogenic activity in Leghorn chicken embryo chorioallantoic membrane assessed as induction of hemorrhages at 5 nmol after 24 hrs by light microscopic analysis; assay type: functional, tissue-based; conditions: Gallus gallus; outline: as §1
[5] = system: Chorioallantoic membrane; experiment: Antiangiogenic activity in Leghorn chicken embryo chorioallantoic membrane assessed as induction of hemorrhages at 5 nmol after 6 hrs by light microscopic analysis; assay type: functional, tissue-based; conditions: Gallus gallus; outline: as §1
[6] = system: A2780; experiment: Antivascular activity against human A2780 cells xenografted in nude mouse assessed as induction of hemorrhages at tumor core at 100 mg/kg administered on every other day and measured after 24 hrs by H and E staining based histopathological analysis; assay type: functional, organism-based
[7] = system: Chorioallantoic membrane; experiment: Antiangiogenic activity in Leghorn chicken embryo chorioallantoic membrane assessed as reduction in diameter of main blood vessel at 5 nmol after 24 hrs by light microscopic analysis; assay type: functional, tissue-based; conditions: Gallus gallus; outline: as §1
[8] = system: Chorioallantoic membrane; experiment: Antiangiogenic activity in Leghorn chicken embryo chorioallantoic membrane assessed as disruption of smaller blood vessels at 5 nmol after 6 hrs by light microscopic analysis; assay type: functional, tissue-based; conditions: Gallus gallus; outline: as §1
[9] = system: Chorioallantoic membrane; experiment: Antiangiogenic activity in Leghorn chicken embryo chorioallantoic membrane assessed as disruption of smaller blood vessels at 5 nmol after 24 hrs by light microscopic analysis; assay type: functional, tissue-based; conditions: Gallus gallus; outline: as §1
[10] = system: A2780; experiment: Antivascular activity against human A2780 cells xenografted in nude mouse assessed as induction of necrosis at tumor core at 100 mg/kg […] and measured after 24 hrs by H and E staining based histopathological analysis; assay type: functional, organism-based
Outline: (§3)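 Mice bore A2780 tumor xenografts. Compound was formulated in tween80/ethanol (1:1) and injected as single doses. Tumors were inspected for discoloration as a sign of vascular disruption, and treated tumors were examined histologically for hemorrhage and necrosis.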

[11] = system: Chorioallantoic membrane; experiment: Antiangiogenic activity in Leghorn chicken embryo chorioallantoic membrane assessed as effect on blood vessel length at 10 nmol after 6 hrs by light microscopic analysis; assay type: functional, tissue-based; conditions: Gallus gallus; outline: as §1
[12] = system: Chorioallantoic membrane; experiment: Antiangiogenic activity in Leghorn chicken embryo chorioallantoic membrane assessed as induction of hemorrhages at 10 nmol after 6 hrs by light microscopic analysis; assay type: functional, tissue-based; conditions: Gallus gallus; outline: as §1
[13] = system: Chorioallantoic membrane; experiment: Antiangiogenic activity in Leghorn chicken embryo chorioallantoic membrane assessed as disruption of smaller blood vessels at 10 nmol after 6 hrs by light microscopic analysis; assay type: functional, tissue-based; conditions: Gallus gallus; outline: as §1
[14] = system: Chorioallantoic membrane; experiment: Antiangiogenic activity in Leghorn chicken embryo chorioallantoic membrane assessed as disruption of smaller blood vessels at 10 nmol after 24 hrs by light microscopic analysis; assay type: functional, tissue-based; conditions: Gallus gallus; outline: as §1
[15] = system: Chorioallantoic membrane; experiment: Antiangiogenic activity in Leghorn chicken embryo chorioallantoic membrane assessed as induction of hemorrhages at 10 nmol after 24 hrs by light microscopic analysis; assay type: functional, tissue-based; conditions: Gallus gallus; outline: as §1
[16] = system: A2780; experiment: Antivascular activity against human A2780 cells xenografted in nude mouse assessed as tumor discoloration at 200 mg/kg administered on every other day and measured after 24 hrs; assay type: functional, organism-based; conditions: in the assay text read “administered as single dose” for “administered on every other day”; outline: as §3
[17] = system: Chorioallantoic membrane; experiment: Antiangiogenic activity in Leghorn chicken embryo chorioallantoic membrane assessed as reduction in diameter of main blood vessel at 10 nmol after 24 hrs by light microscopic analysis; assay type: functional, tissue-based; conditions: Gallus gallus; outline: as §1
[18] = system: Chorioallantoic membrane; experiment: Antiangiogenic activity in Leghorn chicken embryo chorioallantoic membrane assessed as reduction in blood vessel area at 10 nmol after 6 hrs by light microscopic analysis relative to control; assay type: functional, tissue-based; design: scale not given: the % may be the effect or the level left; conditions: Gallus gallus; outline: as §2

Structure (SMILES)	Activity [1]	Activity [2]	Activity [3]	Activity [4]	Activity [5]	Activity [6]	Activity [7]	Activity [8]	Activity [9]	Activity [10]	Activity [11]	Activity [12]	Activity [13]	Activity [14]	Activity [15]	Activity [16]	Activity [17]	Activity [18]
N#CC1=C(N)Oc2c(ccc3ccccc23)C1c1cc(F)cc(F)c1 (stereo not drawn)	Active	Active	59%	inactive	Active	Active	Active	Active	inactive	Active								
N#CC1=C(N)Oc2c(ccc3ccccc23)C1c1cccc([N+](=O)[O-])c1 (stereo not drawn)											Active	Active	Active	inactive	inactive	inactive	Active	32%
